The target in series [1] is T1, Tubulin (Homo sapiens) (UniProt P68371+Q9H4B7+P0DPH7+P68366+Q13509+Q71U36+P04350+Q3ZCM7+P07437+P68363+Q9BQE3+Q6PEY2+Q13885+Q9BVA1+Q9BUF5). Kind of series: Stabilization of microtubules in human QBI293 cells assessed as decrease in alpha-tubulin levels at 10 uM after 4 hrs by ELISA relative to control. The format is cell-based. Further details: scale not given: the % may be the effect or the level left. In outline: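 QBI293 cells grown in DMEM with 10% FBS, 2 mM L-glutamine and penicillin/streptomycin, plated at 6 × 10^5 cells/well and left overnight. […] Whole-cell extract supernatants protein-normalised by BCA. Total α-tubulin measured by ELISA against standard curves, reported as fold-change over DMSO-treated cells; one-way ANOVA.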

For series [2], the target named is T1, Tubulin (Homo sapiens). Description: Stabilization of microtubules in human QBI293 cells assessed as fold change in alpha tubulin levels at 1 uM after 4 hrs by ELISA relative to DMSO. The format is cell-based. In outline:
(§1)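 QBI293 cells were grown in DMEM with 10% FBS, 2 mM L-glutamine and penicillin/streptomycin, then plated at 6 × 10^5 cells/well and left overnight. Medium was replaced with fresh medium holding vehicle (DMSO) or compound, and cells were incubated 4 h. Whole-cell extract supernatants were protein-normalized by BCA assay. AcTub and α-tubulin were quantified by ELISA against standard curves. Values are fold-change over DMSO, analysed by one-way ANOVA.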

Series [3] concerns the target T1, Tubulin (Homo sapiens). Kind of series: Stabilization of microtubules in human QBI293 cells assessed as fold change in acetylated tubulin levels at 10 uM after 4 hrs by ELISA relative to DMSO. The format is cell-based. In outline: as §1
In series [4] the target is T1, Tubulin (Homo sapiens). Description: Stabilization of microtubules in human QBI293 cells assessed as fold change in acetylated tubulin levels at 1 uM after 4 hrs by ELISA relative to DMSO. The format is cell-based. A digest of the protocol: as §1
The target in series [5] is T1, Tubulin (Homo sapiens). Description: Stabilization of microtubules in human QBI293 cells assessed as fold change in acetylated tubulin levels at 10 uM after 4 hrs by ELISA relative to cevipabulin. The format is cell-based.
Series [6] addresses T1, Tubulin (Homo sapiens). Kind of series: Stabilization of microtubules in human QBI293 cells assessed as fold change in alpha tubulin levels at 10 uM after 4 hrs by ELISA relative to DMSO. The format is cell-based. In outline: as §1
Series [7] addresses T1, Tubulin (Homo sapiens). Kind of series: Stabilization of microtubules in human QBI293 cells assessed as fold change in acetylated tubulin levels at 1 uM after 4 hrs by ELISA relative to cevipabulin. Format: cell-based.
The nature of series [8]: n-octanol-water distribution coefficient, log D of the compound at pH 7.4 by shake flask method. The format is physicochemical. To be noted: n-octanol/water, read-out: logD. A digest of the protocol:
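Distribution coefficient between n-octanol and water at pH 7.4, measured by shake-flask method.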

In series [9] the test system is Primary cortical neuron. Kind of series: Stabilization of microtubules in Spargue-Dawley rat primary cortical neurons assessed as prevention of microtubule collapse by causing increase in acetyl tubulin levels at 1 uM incubated for 8 hrs in presence of phosphatase inhibitor OA by fluorescence microscopy analysis. Format: tissue-based. A digest of the protocol: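 Rat cortical neurons are grown 10 days on coverslips. They are treated 8 h with or without 15 nM okadaic acid, with or without test compound at 1 µM. Axonal acetyl-tubulin is then assessed by immunostaining.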

The nature of series [10]: Ratio of drug concentration in brain to plasma in CD-1 mouse at 2.5 mg/kg, ip administered as single cassette dosing and measured after 1 hr. The format is ADME, organism-based. The settings on record: read-out: BPR. A digest of the protocol: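 Groups of three female CD-1 mice, 2–3 months old, cassette-dosed i.p. with 2–3 compounds at the same time, each at 2.5 mg/kg in DMSO. Euthanised 1 h after dosing. Brain hemispheres homogenised in 10 mM ammonium acetate pH 5.7 (50% w/v). Plasma from blood collected in EDTA and centrifuged 4,500 × g, 10 min, 4 °C. Compound levels measured in both; brain/plasma ratio reported.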

Series [11] can be described thus: Half life in CD-1 mouse plasma at 5 mg/kg, ip administered as single cassette dosing and measured upto 16 hrs. Format: ADME, organism-based. A digest of the protocol:
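CD-1 mice, female, 2–3 months old, three per group, given a single i.p. dose of 5 mg/kg dissolved in DMSO. Brain and plasma sampled over 16 h. Plasma is from blood collected in 0.5 M EDTA and spun 10 min at 4,500 × g, 4 °C. Brain hemispheres are sonicated in 10 mM ammonium acetate pH 5.7 (50% w/v). Compound levels are measured in plasma and brain homogenates.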

In series [12] the test system is Primary cortical neuron. Kind of series: Stabilization of microtubules in CD-1 mouse primary cortical neurons assessed as prevention of microtubule collapse by causing increase in acetyl tubulin levels at 10 uM incubated for 8 hrs in presence of phosphatase inhibitor OA by ELISA. Format: tissue-based. In outline:
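Mouse cortical neurons are plated at 6 × 10^5 cells/well and grown 10 days. […] Acetyl-tubulin in homogenates is measured by ELISA.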

Series [13] addresses T1, Tubulin (Homo sapiens). Description: Stabilization of microtubules in human QBI293 cells assessed as decrease in alpha-tubulin levels at 1 to 10 uM after 4 hrs by ELISA relative to control. Further details: scale not given: the % may be the effect or the level left. The settings on record: dose 1-10 µM. The format is cell-based. In outline:
(§2)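 QBI293 cells are grown in DMEM with 10% FBS, 2 mM L-glutamine and penicillin/streptomycin, plated at 6 × 10^5 cells/well and incubated overnight. […] Acetyl- and total α-tubulin in whole-cell extract supernatants are measured by ELISA against standard curves, with protein by BCA. Values are fold-change over DMSO; AcTub is also given relative to 100 nM cevipabulin positive control. Significance is by one-way ANOVA.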

Series [14] has as its target T1, Tubulin (Homo sapiens). Description: Stabilization of microtubules in human QBI293 cells assessed as increase in acetylated tubulin levels after 4 hrs by ELISA. Format: cell-based. A digest of the protocol:
as §2

Series [15] can be described thus: Ratio of drug concentration in brain to plasma in CD-1 mouse at 5 mg/kg, ip administered as single cassette dosing and measured after 1 hr. The format is ADME, organism-based. The settings on record: read-out: BPR. A digest of the protocol:
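Groups of three female CD-1 mice (2–3 months old) received one i.p. dose of 5 mg/kg in DMSO and were euthanized 1 h later. Brain hemispheres were sonicated in 10 mM ammonium acetate, pH 5.7 (50% w/v). Plasma came from blood collected in 0.5 M EDTA, spun 10 min at 4,500 × g, 4 °C. B/P is the ratio of brain to plasma compound concentration.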

The text below walks through data of ChEMBL document CHEMBL4732138, “Evaluation of the Structure-Activity Relationship of Microtubule-Targeting 1,2,4-Triazolo[1,5-a]pyrimidines Identifies New Candidates for Neurodegenerative Tauopathies” (J Med Chem, 2021).

Active and inactive are the calls of the source. The rule behind the calls is not given here.

On to `CC(Cc1c(-c2c(F)cc(F)cc2F)c(Cl)nc2ncnn12)C(F)(F)F` (stereo not given), for which, on Tubulin (Homo sapiens) [1], the Activity turned out to be 22%. Further, the fold change (FC) at Tubulin (Homo sapiens) [2] came to 1.03; at Tubulin (Homo sapiens) [3] it was 2.29; at Tubulin (Homo sapiens) [4] it was 2.3; at Tubulin (Homo sapiens) [5], 0.53; at Tubulin (Homo sapiens) [6] it was 0.78; on Tubulin (Homo sapiens) [7], 0.53.

With `C[C@@H](Nc1c(-c2c(F)cc(C#N)cc2F)c(Cl)nc2ncnn12)C(C)(C)C`, the logD in [8] amounted to 2.35. The outcome in the series with Primary cortical neuron [9] and in the series with Primary cortical neuron [12] was Active. In addition, the Kp at 1 h in [10] was found to be 0.7. Besides, the half-life in series [11] was 1.8 h.

In the case of `COc1cc(F)c(-c2c(Cl)nc3ncnn3c2N[C@@H](C)C(F)(F)F)c(F)c1`, the fold change (FC) on Tubulin (Homo sapiens) [2] worked out at 0.72; at Tubulin (Homo sapiens) [3], 2.07; on Tubulin (Homo sapiens) [4] it was 3.16; at Tubulin (Homo sapiens) [5] it was 0.42; on Tubulin (Homo sapiens) [6] it was 0.51; on Tubulin (Homo sapiens) [7] it was 0.64. The Activity on Tubulin (Homo sapiens) [13] is above 15%.

As for `CC(C)[C@H](Nc1c(-c2c(F)cc(F)cc2F)c(Cl)nc2ncnn12)C(F)(F)F`, the Activity at Tubulin (Homo sapiens) [1] turned out to be 39%.

`CC(C)[C@@H](C)Nc1c(-c2c(F)cc(F)cc2F)c(Cl)nc2ncnn12`: the log distribution coefficient (logD) in series [8] was 3.51. For the same compound, in the series on Primary cortical neuron [9], the outcome was Active. The Activity entry at Tubulin (Homo sapiens) [14] was “Dose-dependent effect”. The same compound gave a half-life in series [11] of 1.1 h. Moreover, the Kp at 1 h in series [15] was found to be 2.7.

As to `N#Cc1cc(F)c(-c2c(Cl)nc3ncnn3c2N2CCCCCC2)c(F)c1`, the logD in series [8] was determined as 2.12. Also, the fold change (FC) is 0.98 on Tubulin (Homo sapiens) [2]; 11.2 at Tubulin (Homo sapiens) [3]; 6.4 on Tubulin (Homo sapiens) [4]; 1.82 at Tubulin (Homo sapiens) [5]; 0.99 at Tubulin (Homo sapiens) [6]; 1.04 at Tubulin (Homo sapiens) [7]. Further, the Kp at 1 h in [10] was determined as 0.7.

As to `CC(C)[C@@H](C)Nc1c(-c2c(F)cc(C#N)cc2F)c(Cl)nc2ncnn12`, the log distribution coefficient (logD) in series [8] came out at 2.47. In addition, the fold change (FC) at Tubulin (Homo sapiens) [2] amounted to 0.93; on Tubulin (Homo sapiens) [3], 4.28; at Tubulin (Homo sapiens) [4], 3.8; on Tubulin (Homo sapiens) [5], 0.69; on Tubulin (Homo sapiens) [6], 0.94; on Tubulin (Homo sapiens) [7], 0.62. In series [10], the Kp at 1 h was 0.7.

As to `Fc1cc(F)c(-c2c(Cl)nc3ncnn3c2N2CCCCCC2)c(F)c1`, the logD in series [8] was determined as 3.38. The fold change (FC) on Tubulin (Homo sapiens) [2] stood at 0.99; on Tubulin (Homo sapiens) [3] it was 6.87; at Tubulin (Homo sapiens) [4], 4.16; on Tubulin (Homo sapiens) [5], 0.74; at Tubulin (Homo sapiens) [6], 0.99; at Tubulin (Homo sapiens) [7], 0.45. In addition, the Activity result on Tubulin (Homo sapiens) [14] was “Dose-dependent effect”. Also, the Kp at 1 h in series [15] was determined as 1.4.
